In ChEMBL document CHEMBL3352073, “Synthesis of cyclic 1,9-acetal derivatives of forskolin and their bioactivity evaluation” (Eur J Med Chem, 2014):
In brackets after ≈: the same amount, converted by molar mass.

Key:
[1] = Inhibition of rat intestinal alpha-glucosidase using p-nitrophenyl-alpha-D-glucopyranoside substrate by spectrophotometry
Outline: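 Crude enzyme was the centrifuged supernatant of sonicated rat intestinal acetone powder in normal saline (100:1 w/v). Samples from 5 mg/mL DMSO stocks were preincubated with enzyme for 5 min in 100 mM phosphate buffer pH 6.8. Then 5 mM p-nitrophenyl-α-D-glucopyranoside solution was added, and p-nitrophenol was read at 405 nm after 5 min. Substrate-free blanks and a DMSO control were included, in triplicate. IC50 was obtained by regression on mean inhibition.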

[2] = test system: MCF7; assay: Anticancer activity against human MCF7 cells after 24 hrs by MTT assay; format: functional, cell-based; details: MCF7, 24 h
Outline: (§1)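 Cells were seeded at 1 × 10^6 to 1 × 10^5 cells/well in FBS-rich medium with antibiotics, and compounds were added after 24 h. MTT (5 mg/ml stock in PBS pH 7.4) was then added, with 4 h in the dark in an incubator. Dye was removed (except for suspension K562), formazan was dissolved in DMSO with 10 min shaking, and A570 was read. Percent cytotoxicity was calculated relative to untreated control absorbance.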

[3] = Anticancer activity against human MDA-MB cells after 24 hrs by MTT assay; format: functional, cell-based
[4] = test system: HeLa; assay: Anticancer activity against human HeLa cells after 24 hrs by MTT assay; format: functional, cell-based; outline: as §1
[5] = test system: HEK293; assay: Cytotoxic activity against HEK293 cells after 24 hrs by MTT assay; format: cell-based; details: Homo sapiens, HEK293, 24 h; outline: as §1
[6] = test system: A498; assay: Anticancer activity against human A498 cells after 24 hrs by MTT assay; format: functional, cell-based; details: A498, 24 h; outline: as §1
[7] = test system: K562; assay: Anticancer activity against human K562 cells after 24 hrs by MTT assay; format: functional, cell-based; details: K562, 24 h; outline: as §1
[8] = Anticancer activity against human SH-SY5Y cells after 24 hrs by MTT assay; format: functional, cell-based
[9] = test system: WRL68; assay: Anticancer activity against human WRL68 cells after 24 hrs by MTT assay; format: functional, cell-based; details: WRL68, 24 h; outline: as §1
[10] = test system: NRK; assay: Cytotoxicty against rat NRK cells after 24 hrs by MTT assay; format: cell-based; outline: as §1
[11] = Induction of hemolysis in human erythrocytes assessed as mean erythrocyte fragility by measuring level of hemolysis at 50% PBS at 100 ug/mL by spectrophotomtery based erythrocyte osmotic fragility assay; format: cell-based
Outline: (§2)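 Heparinised human blood was incubated with compound at 37 °C for 60 min, then transferred to hypotonic PBS (0.1–0.85 %). After 30 min equilibration and centrifugation, supernatant A540 was read. Percent lysis is relative to a 100% haemolysis standard, and fragility curves give MEF50 as the haemolysis level at 50% PBS. DMSO 0.5% served as vehicle control.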

[12] = Induction of hemolysis in human erythrocytes assessed as mean erythrocyte fragility by measuring level of hemolysis at 50% PBS at 50 ug/mL by spectrophotomtery based erythrocyte osmotic fragility assay; format: cell-based; outline: as §2

Row | SMILES | IC50 [1] | IC50 [2] | IC50 [4] | IC50 [7] | IC50 [3] | IC50 [5] | IC50 [6] | IC50 [8] | IC50 [9] | IC50 [10] | Activity [11] | Activity [12]
1 | C=C[C@@]1(C)CC(=O)[C@@]23O[C@@H](C)O[C@H]4CCC(C)(C)[C@H]([C@H](OC(C)=O)[C@H](O)[C@@]2(C)O1)[C@]43C | 6.4 µg/mL (≈ 14.7 µM) | 39.2 µg/mL (≈ 89.9 µM) | 17.4 µg/mL (≈ 39.9 µM) | > 100 µg/mL | > 100 µg/mL | > 100 µg/mL | 41.6 µg/mL (≈ 95.3 µM) | > 100 µg/mL | > 100 µg/mL | > 100 µg/mL |  | 
2 | C=C[C@@]1(C)CC(=O)[C@@]23O[C@@H](/C=C/c4ccccc4)O[C@H]4CCC(C)(C)[C@H]([C@H](O)[C@H](OC(C)=O)[C@@]2(C)O1)[C@]43C | 0.74 µg/mL (≈ 1.41 µM) | > 100 µg/mL | > 100 µg/mL | > 100 µg/mL | > 100 µg/mL | 38.5 µg/mL (≈ 73.5 µM) | > 100 µg/mL | > 100 µg/mL | > 100 µg/mL | > 100 µg/mL |  | 
3 | C=C[C@@]1(C)CC(=O)[C@@]23O[C@@H](C)O[C@H]4CCC(C)(C)[C@H]([C@H](O)[C@H](O)[C@@]2(C)O1)[C@]43C | 4.23 µg/mL (≈ 10.7 µM) | 45.7 µg/mL (≈ 116 µM) | 0.95 µg/mL (≈ 2.41 µM) | 25.4 µg/mL (≈ 64.3 µM) | 24.5 µg/mL (≈ 62.1 µM) | 24.8 µg/mL (≈ 63 µM) | 40.6 µg/mL (≈ 103 µM) | 34.7 µg/mL (≈ 87.9 µM) | 29.7 µg/mL (≈ 75.4 µM) | 48 µg/mL (≈ 122 µM) | 0.69 | 0.85
4 | COc1cc([C@@H]2c3cc4c(cc3[C@H](O)[C@H]3COC(=O)[C@H]23)OCO4)cc(OC)c1OC [PODOFILOX] |  |  | 3.14 µg/mL (≈ 7.58 µM) | 0.013 µg/mL (≈ 0.0314 µM) | 0.017 µg/mL (≈ 0.041 µM) | 0.12 µg/mL (≈ 0.29 µM) | 0.034 µg/mL (≈ 0.082 µM) | 1.05 µg/mL (≈ 2.53 µM) |  |  | 0.69 | 
5 | CC(=O)O[C@H]1C(=O)[C@@]2(C)[C@H]([C@H](OC(=O)c3ccccc3)[C@]3(O)C[C@H](OC(=O)[C@H](O)[C@@H](NC(=O)c4ccccc4)c4ccccc4)C(C)=C1C3(C)C)[C@]1(OC(C)=O)CO[C@@H]1C[C@@H]2O [PACLITAXEL] |  |  |  | 0.018 µg/mL (≈ 0.0211 µM) | 0.026 µg/mL (≈ 0.0304 µM) | 0.008 µg/mL (≈ 0.00937 µM) | 7.53 µg/mL (≈ 8.82 µM) | 7.3 µg/mL (≈ 8.55 µM) | 0.004 µg/mL (≈ 0.00468 µM) |  |  | 
6 | C=C[C@@]1(C)CC(=O)[C@@]23O[C@@H](c4ccccc4)O[C@H]4CCC(C)(C)[C@H]([C@H](O)[C@H](O)[C@@]2(C)O1)[C@]43C | > 100 µg/mL | > 100 µg/mL | 3.89 µg/mL (≈ 8.52 µM) | 1.26 µg/mL (≈ 2.77 µM) | 20.8 µg/mL (≈ 45.4 µM) | 1.17 µg/mL (≈ 2.56 µM) | 20.4 µg/mL (≈ 44.8 µM) | 21.6 µg/mL (≈ 47.2 µM) | 9.79 µg/mL (≈ 21.4 µM) | 23.7 µg/mL (≈ 51.9 µM) | 0.69 | 0.67
7 | COc1cc(/C=C/C(=O)CC(=O)/C=C/c2ccc(O)c(OC)c2)ccc1O [CURCUMIN] |  |  |  |  |  |  |  |  |  |  | 0.53 | 
8 | C[C@H]1O[C@H](O[C@H]2[C@H](O)[C@@H](O)[C@@H](O[C@H]3[C@H](O)[C@@H](O)C(O)O[C@@H]3CO)O[C@@H]2CO)[C@H](O)[C@@H](O)[C@@H]1N[C@H]1C=C(CO)[C@@H](O)[C@H](O)[C@H]1O (stereo partly specified) [ACARBOSE] | 0.45 µg/mL (≈ 0.697 µM) |  |  |  |  |  |  |  |  |  |  | 

Now from value to compound, other results behind:

Row | IC50 [1] | IC50 [2] | IC50 [4] | IC50 [7] | SMILES | IC50 [3] | IC50 [5] | IC50 [6] | IC50 [8] | IC50 [9] | IC50 [10] | Activity [11] | Activity [12]
9 | 0.76 µg/mL (≈ 1.4 µM) | > 100 µg/mL | > 100 µg/mL | > 100 µg/mL | C=C[C@@]1(C)CC(=O)[C@@]23O[C@@H](c4ccc([N+](=O)[O-])cc4)O[C@H]4CCC(C)(C)[C@H]([C@H](O)[C@H](OC(C)=O)[C@@]2(C)O1)[C@]43C | > 100 µg/mL | > 100 µg/mL | > 100 µg/mL | > 100 µg/mL | > 100 µg/mL | > 100 µg/mL |  | 
10 | 5.87 µg/mL (≈ 13.4 µM) | > 100 µg/mL | > 100 µg/mL | > 100 µg/mL | C=C[C@@]1(C)CC(=O)[C@@]23O[C@@H](C)O[C@H]4CCC(C)(C)[C@H]([C@H](O)[C@H](OC(C)=O)[C@@]2(C)O1)[C@]43C | > 100 µg/mL | > 100 µg/mL | > 100 µg/mL | > 100 µg/mL | > 100 µg/mL | > 100 µg/mL |  | 
11 | > 100 µg/mL | > 100 µg/mL | 42 µg/mL (≈ 83.2 µM) | > 100 µg/mL | C=C[C@@]1(C)CC(=O)[C@@]23O[C@@H](c4cccs4)O[C@H]4CCC(C)(C)[C@H]([C@H](O)[C@H](OC(C)=O)[C@@]2(C)O1)[C@]43C | > 100 µg/mL | 40.1 µg/mL (≈ 79.6 µM) | > 100 µg/mL | > 100 µg/mL | > 100 µg/mL | > 100 µg/mL |  | 
12 | 4.96 µg/mL (≈ 10.2 µM) | > 100 µg/mL | > 100 µg/mL | > 100 µg/mL | C=C[C@@]1(C)CC(=O)[C@@]23O[C@@H](c4ccco4)O[C@H]4CCC(C)(C)[C@H]([C@H](O)[C@H](OC(C)=O)[C@@]2(C)O1)[C@]43C | > 100 µg/mL | > 100 µg/mL | > 100 µg/mL | > 100 µg/mL | > 100 µg/mL | > 100 µg/mL |  | 
13 | 4.14 µg/mL (≈ 8.3 µM) | 1.15 µg/mL (≈ 2.31 µM) | 9.22 µg/mL (≈ 18.5 µM) | 1.26 µg/mL (≈ 2.53 µM) | C=C[C@@]1(C)CC(=O)[C@@]23O[C@@H](c4ccccc4)O[C@H]4CCC(C)(C)[C@H]([C@H](OC(C)=O)[C@H](O)[C@@]2(C)O1)[C@]43C | 1.28 µg/mL (≈ 2.57 µM) | 14.3 µg/mL (≈ 28.7 µM) | 16.7 µg/mL (≈ 33.5 µM) | 16.6 µg/mL (≈ 33.3 µM) | 16.6 µg/mL (≈ 33.3 µM) | 20.1 µg/mL (≈ 40.4 µM) | 0.57 | 0.53
14 | 2.81 µg/mL (≈ 5.64 µM) | > 100 µg/mL | > 100 µg/mL | > 100 µg/mL | C=C[C@@]1(C)CC(=O)[C@@]23O[C@@H](c4ccccc4)O[C@H]4CCC(C)(C)[C@H]([C@H](O)[C@H](OC(C)=O)[C@@]2(C)O1)[C@]43C | > 100 µg/mL | > 100 µg/mL | > 100 µg/mL | > 100 µg/mL | > 100 µg/mL | > 100 µg/mL |  | 
15 | > 100 µg/mL | > 100 µg/mL | 46.2 µg/mL (≈ 79.9 µM) | > 100 µg/mL | C=C[C@@]1(C)CC(=O)[C@@]23O[C@@H](c4ccc(Br)cc4)O[C@H]4CCC(C)(C)[C@H]([C@H](O)[C@H](OC(C)=O)[C@@]2(C)O1)[C@]43C | > 100 µg/mL | > 100 µg/mL | > 100 µg/mL | > 100 µg/mL | > 100 µg/mL | > 100 µg/mL |  | 
